Assay results: ChEMBL document CHEMBL1122077, “Synthesis and cardiovascular activity of a new series of cyclohexylaralkylamine derivatives related to perhexiline” (1982)

Tests used:
Canis familiaris [1] = experiment: In vivo percent coronary flow in Mongrel dogs after administration at 3 mg/Kg (iv); type: functional, Canis lupus familiaris
Method in brief: (§1)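 Overnight-fasted mongrel dogs of either sex (15–25 kg), pentobarbital 25 mg/kg iv (maintenance 1 mg/kg iv) plus levopromazine 0.5 mg/kg im. Femoral-vein injections at 0.3–1 and 3 mg/kg; coronary flow increase given as percent of the period before the 3 mg/kg injection.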

Sus scrofa [2] = species: Sus scrofa; experiment: Antagonism of calcium-induced contraction of a depolarized coronary in pig; type: functional; set-up: unit not given beside the values
Method in brief: (§2)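 Helical pig coronary strips (2–2.5 cm long, 3–4 mm wide) at 0.5 g resting tension in modified Krebs-Henseleit (1.25 mmol/L CaCl2), depolarized, contracted with calcium. Antagonist added 30 min beforehand. Result as pA2 (Arunlakshana–Schild) or pD2' (Ariens–Van Rossum, for noncompetitive antagonism).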

Rattus norvegicus [3] = species: Rattus norvegicus; experiment: Alpha-adrenolytic activity (pA2) on the descending thoracic branch of the rat aorta; type: functional
Method in brief: (§3)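 Rat aortic strips held at 2 g resting tension, left about 2 h to stabilize; antagonist put in the bath 30 min before agonist challenge. pA2 by Arunlakshana–Schild analysis as developed by Miesch et al.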

Rattus norvegicus [4] = species: Rattus norvegicus; experiment: Alpha-adrenolytic activity on the descending thoracic branch of the rat aorta; type: functional
Method in brief: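 Isolated aorta preparation set at 2 g resting tension and stabilized about 2 h. Antagonist was added to the bath 30 min before the assay. Competitive antagonism was expressed as pA2 (Arunlakshana–Schild method). Noncompetitive antagonism was expressed as pD2' (Ariens–Van Rossum calculation).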

Rattus norvegicus [5] = species: Rattus norvegicus; experiment: Alpha-adrenolytic activity (pA2) on the descending thoracic branch of the rat aorta; Insoluble; type: functional, organism-based; method in brief: as §3
Canis familiaris [6] = experiment: In vivo percent coronary flow in Mongrel dogs after administering 3 mg/Kg (iv) of the compound; Insoluble; type: functional, organism-based; settings: Canis lupus familiaris; method in brief: as §1
Sus scrofa [7] = species: Sus scrofa; experiment: Antagonism of calcium-induced contraction on the depolarized coronary of pig; Insoluble; type: functional, organism-based; method in brief: as §2

Row | SMILES | Coronary flow (Canis familiaris [1]) | Ca2+ antagonism (Sus scrofa [2]) | Alpha-adrenolytic activity (Rattus norvegicus [3]) | Alpha-adrenolytic activity (Rattus norvegicus [4]) | Alpha-adrenolytic activity (Rattus norvegicus [5]) | Coronary flow (Canis familiaris [6]) | Ca2+ antagonism (Sus scrofa [7])
1 | CC(Cc1ccccc1)NCC(c1ccccc1)C1CCCCC1.O=C(O)/C=C\C(=O)O (stereo not given) | 157 | 6.2 | 6.9 | – | – | – | –
2 | CC(Cc1ccc(O)cc1)NCC(c1ccccc1)C1CCCCC1.O=[N+]([O-])O (stereo not given) | 105 | 4.8 | – | 6.35 | – | – | –
3 | O=[N+]([O-])O.c1ccc(C(CNC2CCCC2)C2CCCCC2)cc1 (stereo not given) | 38.5 | 6.2 | 5.9 | – | – | – | –
4 | C1CCC(NCCC(C2CCCCC2)C2CCCCC2)CC1.Cl | 130 | 4.85 | 7.25 | – | – | – | –
5 | Cl.Oc1ccc(C(CNC2CCCCC2)C2CCCCC2)cc1 (stereo not given) | 133.5 | 4.5 | – | 7.1 | – | – | –
6 | CC(CCc1ccccc1)NCCC(C1CCCCC1)C1CCCCC1 (stereo not given) | – | – | – | – | Insoluble | Insoluble | Insoluble
7 | CN1CCCCC1CC(C1CCCCC1)C1CCCCC1 (stereo not given) | 135 | 5.3 | 6.9 | – | – | – | –
8 | COc1ccc(CCNCCC(C2CCCCC2)C2CCCCC2)cc1OC.O=C(O)/C=C\C(=O)O | 44.5 | 4.1 | – | 6.3 | – | – | –
9 | COc1ccc(CCNCC(c2ccccc2)C2CCCCC2)cc1OC.O=C(O)/C=C\C(=O)O (stereo not given) | 73 | 3.6 | – | 7.25 | – | – | –
10 | C1CCC(NCCC23CC4CC(CC(C4)C2)C3)CC1.O=C(O)/C=C\C(=O)O | 99 | 4.7 | 6.75 | – | – | – | –
11 | C1CCC(NCCCCC(C2CCCCC2)C2CCCCC2)CC1 | – | – | – | – | Insoluble | Insoluble | Insoluble
12 | Cl.c1ccc(C(CCNC2CCCCC2)C2CCCCC2)cc1 (stereo not given) | 156 | 5.8 | 6.8 | – | – | – | –
13 | COc1ccc(CCNCCC23CC4CC(CC(C4)C2)C3)cc1OC.Cl | 133 | 4.8 | – | 7.35 | – | – | –
14 | O=[N+]([O-])O.c1ccc(C(CNC2CCCCC2)C2CCCCC2)cc1 (stereo not given) | 62 | 4.6 | 7.9 | – | – | – | –
15 | CC(Cc1ccccc1)NCCC12CC3CC(CC(C3)C1)C2.O=C(O)/C=C\C(=O)O (stereo not given) | 146 | 4.85 | 7.3 | – | – | – | –
16 | CN(CCC(C1CCCCC1)C1CCCCC1)C1CCCCC1.O=C(O)/C=C\C(=O)O | 67 | 4.85 | 6.15 | – | – | – | –
17 | C1CCC(C(CC2CCCCN2)C2CCCCC2)CC1 (stereo not given) [PERHEXILINE] | 37.5 | 5.2 | 6.7 | – | – | – | –
18 | COc1ccc(CC(C)NCC(c2ccccc2)C2CCCCC2)cc1.O=C(O)/C=C\C(=O)O (stereo not given) | 100.5 | 5.1 | – | 6 | – | – | –
19 | C1CCC(NCCCC(C2CCCCC2)C2CCCCC2)CC1.Cl | 95.5 | 4.6 | 6.05 | – | – | – | –
20 | CC(CCc1ccccc1)NCC(c1ccccc1)C1CCCCC1.O=C(O)/C=C\C(=O)O (stereo not given) | 71.5 | 6.1 | 7.6 | – | – | – | –
21 | CC(Cc1ccccc1)NCCC(C1CCCCC1)C1CCCCC1.O=C(O)/C=C\C(=O)O (stereo not given) | 42 | 5.2 | <5 | – | – | – | –
22 | CC(CCc1ccccc1)NCCC12CC3CC(CC(C3)C1)C2.O=C(O)/C=C\C(=O)O (stereo not given) | 215 | 5.1 | 7.15 | – | – | – | –
23 | C1CCC(NC(C2CCCCC2)C2CCCCC2)CC1.Cl | 194 | 5.45 | 6.2 | – | – | – | –
24 | CC(C)(C)NCC(c1ccccc1)C1CCCCC1.Cl (stereo not given) | 104.5 | <4.5 | 7.25 | – | – | – | –
25 | Cc1ccc(C(CNC2CCCCC2)C2CCCCC2)cc1.O=C(O)/C=C\C(=O)O (stereo not given) | 68 | 6 | 6.55 | – | – | – | –
